Measured values: ChEMBL document CHEMBL4513216, “Probing the Open Global Health Chemical Diversity Library for Multistage-Active Starting Points for Next-Generation Antimalarials” (ACS Infect Dis, 2020)

Assay: Toxicity liver stage against HepG2, at 10uM
Assay type: cell-based
Set-up: test concentration 10 uM, cell line HepG2-A16-CD81EGFP
Settings: human, HepG2-A16-CD81EGFP cells; read-out: INHIBITION
Summary of the method: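 Uninfected HepG2-A16-CD81EGFP cells, 3 × 10^3 per well, 1536-well, plated on prespotted compound at 10 μM final, parasite-free screening media added to match infected plates; puromycin 10 μM positive, DMSO 0.5% negative; run in parallel with 48 h PbLuc assay at 37 °C, 5% CO2; viability by CellTiter-Glo luminescence, normalized to controls.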

Structure (SMILES)	cytotoxicity at 10 µM [%]
O=c1[nH]c2c(-c3ccccn3)nsc2c(=O)n1CC1CC1	36.2
Cc1nn(C)cc1S(=O)(=O)N(CCc1ccccc1)Cc1ccn(C)n1	1.43
c1coc(CN2CCO[C@@]3(CCC[C@@H]3COCc3nccs3)C2)c1	-73.5
O=C(CNC(=O)N(Cc1ccoc1)C1CCCCC1)N1CCCC1	-1.3
CN1CC2(CCN(C(=O)c3ccc(-n4cccn4)cc3Cl)C2)OC1=O (stereo not given)	4.36
CCc1ccc(CNC(=O)c2ccc(N3CCOC3=O)cc2)s1	22.5
CC(C)N1CCCC(C(=O)N2CCN(c3nsc4ccccc34)CC2)C1 (stereo not given)	2.81
O=c1[nH]cc(N2CCCCC2)c(=O)[nH]1	5.55
Cc1ccc(N2CCC3(CCCN3Cc3ccn(C)n3)CC2)nn1	11.6
CC(C)(C)CC(=O)N1CCC(c2nn(CCN)c3nccnc23)C1 (stereo not given)	-20.9
Cc1nn(C)c2nc(N(Cc3ccccn3)CC3CCCO3)sc12 (stereo not given)	-1.01
COc1ccc(N2CCN(C(=O)C(C)n3cc(Br)cn3)CC2)cc1 (stereo not given)	11.4
Cc1ccc(CN2CC[C@@H]3OCCN(Cc4ccncc4)[C@H]3CC2)s1	6.84
C=c1nc(NC)sc1=C1NC(c2c(C)ncc3c2CCNC3)=NO1	1.67
Cc1ccc(N2CCN(CC3CC3)C3(CCN(C(C)C)CC3)C2=O)cn1	16
NC(=O)NC(=O)CCn1ccc(-c2ccsc2)n1	8.56
CCC(NC(=O)Cn1ccc(=O)n(C)c1=O)c1ccccc1OC (stereo not given)	7.23
COCCNC(=O)[C@H]1C[C@@](CC(C)C)(C(=O)O)N(C)[C@H]1c1cccnc1	-6.16
CN(CCC#N)C(=O)CSc1cc(F)ccc1F	13.2
CCOCC(=O)Nc1ncc(I)cc1C	-4.76
Cn1c(C2CCCCN2C(=O)CN2CCCC2=O)nc2ccccc21 (stereo not given)	-0.62
O=C(c1cscn1)N1C[C@H]2CCCC(OCc3cccnc3)[C@H]2C1 (stereo not given in full)	-6.61
CN(CCCc1ccc(C(F)(F)F)cc1)Cc1nccn1C	9.05

Structure (SMILES)	cytotoxicity at 10 µM [%]
CC(C(=O)N(C)Cc1ccc(Br)o1)n1cccn1 (stereo not given)	4.9
O=C(CCc1ccccc1)N1CCCCC1Cn1cccn1 (stereo not given)	3.78
Cc1sc(CN)nc1-c1ccccc1	-2.85
COc1cc(CN(C)Cc2cccnc2)c(SC)cc1OC	2.3
Cc1ccc(C(=O)Nc2cc(C(N)=O)ccc2CN(C)C)cc1Cl	18.5
Cc1ncsc1C(=O)NCCNC(=O)Cc1cccc(F)c1	-0.0716
O=C(NC[C@H]1OC[C@@H]2CCN(C(=O)c3ccco3)C[C@@H]21)C1CC1	-6.2
O=C(NCC1CCOCC1)[C@@H]1CC[C@@H]2[C@@H](CCN2Cc2ccncc2)O1	4.85
O=C(O)c1cc(-n2cc3c(n2)CCC3)cc(S(=O)(=O)N2CCOCC2)c1	-7.95
O=C(NCCc1nncn1C1CC1)C1SCCc2ccccc21 (stereo not given)	2.48
CC(=O)N(Cc1ncc(C)o1)C1CCN(Cc2csc(C)n2)C1 (stereo not given)	-15.8
CN(C(=O)C1CCCC1)C(c1cccc(F)c1)c1ccccn1 (stereo not given)	6.07
Cc1sc(N)nc1-c1ccc(Cl)cc1	-2.75
CCc1nc(C2CCCN2C(=O)CCc2ccc3c(c2)OCO3)no1 (stereo not given)	-4.62
Cc1cccnc1C(Cc1ccsc1)NCc1cnc(N(C)C)nc1 (stereo not given)	5.24
CCc1ccc(S(=O)(=O)Nc2c(C)cccc2C(=O)O)s1	-15.9
COCCOCC(=O)Nc1ccc(F)cc1C	12.8
COc1cccc(C(=O)NS(=O)(=O)c2cncc(Br)c2)c1OC	0.684
O=C(NC1CCCCC1)N1CCn2c(nnc2C2CCCN2)C1 (stereo not given)	0.336
CCS(=O)(=O)c1ccc2oc([C@H]3CCN(Cc4ccccc4)C3)nc2c1	4.03
NCC1CCC(C(NC(=O)CC2CCCC2)c2ccccn2)CC1 (stereo not given)	-14.6
O=C1[C@H]2CN(c3ncccn3)C[C@H]2CN1CC1CC1	4.41
